The values below come from the EternaBench riboswitch data.

The test system of the series is MS2 coat protein. The series is described as follows: apparent Kd, MS2 coat protein; higher = weaker binding; RNA-MaP array; FMN 200 µM where present. The procedure, abridged:
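Apparent Kd: the median of filtered binding-curve fits from single clusters. Designs were transcribed on Illumina sequencing-chip clusters by stalled E. coli RNA polymerase and titrated with SNAP-549-labelled MS2 coat protein from 0.7 or 1.5 nM, doubling to 3 µM, in 100 mM Tris-HCl pH 7.5, 80 mM KCl, 4 mM MgCl2, BSA, DTT, yeast tRNA and Tween-20. Each series ran without and then with constant ligand, and green signal was normalised to red-channel RNA signal and control-cluster median Fmax.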

Setting [1] is: designed as: OFF switch for flavin mononucleotide, no ligand.
Setting [2] is: ligand present: flavin mononucleotide, designed as: OFF switch for flavin mononucleotide.
Where [3] appears, read: designed as: ON switch for flavin mononucleotide, no ligand.
The mark [4] stands for this setting: ligand present: flavin mononucleotide, designed as: ON switch for flavin mononucleotide.

Regarding “AGCAUGUAAGGAUAUGCAAGUGGUAUGGAUCGUACCAGAAAGCAGAAGGUACAUGAGGAUCACCCAUGUGCUCC”, the “apparent Kd” value was 29.2 nM under setting [1] and 67.5 nM under setting [2].
As to “AAGAAACAUGAGGAUCACCCAUGUGAGGAUAUGUAAAAGAAAAGAAAAUAAAGAAGAAACAGAAGGCACAAAGG”, the “apparent Kd” value runs as follows: under setting [1], 40.2 nM; under setting [2], 64.4 nM.
For the sequence “AAAAGACAUGAGGAUCACCCAUGUCUUCGGACAUGAGGAUAUGUACAGACUUCGGUCUGUACAGAAGGCAUGUCAA”, the “apparent Kd” value stood at 39.8 nM under setting [3] and 17.2 nM under setting [4].
Take “AAGAGACAUCAGAAGGGAGCCCGAACGCGCGGCUCAGGAUAUGAGAUCUUAUGUAGUACGACAUGAGGAUCACCCAUGUCCGCG”: the “apparent Kd” value was determined as 28.2 nM under setting [3] and 8.05 nM under setting [4].
On to “AUGCUAUACGAAGGAUAUGGUUACAUGAGGAUCACCCAUGUAUUUUUUGUGAUCUUGUUUAAGUUCCAGAAGGUCGUAUAGCUA”, for which the “apparent Kd” value runs as follows: under setting [1], 486 nM; under setting [2], 617 nM.
Regarding “AUUAUUGACGUAGGAUAUUCUUACAUGAGGAUCACCCAUGUUAUUUGGGAACUAGGAAUAUUUUAGAAGAAGGACGUUGUUAAA”, the “apparent Kd” value is, setting by setting: under setting [3], 230 nM; under setting [4], 173 nM.
In the case of “GUAGAGUCAGGAUAUACAAAACCAUCGAUAGAUGGAUCCAUACAUGAGGAUCACCCAUGUAGAAGGGACUCUAC”, the “apparent Kd” value under setting [1] was found to be 20.3 nM and the “apparent Kd” value under setting [2] was found to be 21.5 nM.
On to “CUGUGACGGUGCGCAAGUGGACGGAGAAGGCAGACAUGAGGAUCACCCAUGUGAGCCUGCUAUUCUGAGGAUAUCCGUUCGUAC”, for which the “apparent Kd” value was 27 nM under setting [1] and 132 nM under setting [2].
Regarding “AUAUGAUAGAUAGGAUAUACUAUGGUUUAAGAAGUAGAAGGAUCAAUUGGGAAAUGUACAUGAGGAUCACCCAUGUUAUAGGUU”, the “apparent Kd” value is, setting by setting: under setting [3], 35.2 nM; under setting [4], 33.5 nM.
As for “GCCAAGGUACAGAAGGGACUACAUGAGGAUCACCCAUGUGUUUCUGCACGUAAAUGAUACAGUGGUCAGGAUAUGUGCUCCAAA”, the “apparent Kd” value by setting is: under setting [1], 9.49 nM; under setting [2], 25.8 nM.
Take “GCUGUCGCGUGAGGAUAUGGUCGGCUGUGCUGACCAGAAGGCAUGUCAAUAGACAUGAGGAUCACCCAUGUGGUUAGGGCGGCU”: the “apparent Kd” value reads like this: under setting [3], 865 nM; under setting [4], 127 nM.
Regarding “UAUUUUGAAGUAGGAUAUCAACACACAUGAGGAUCACCCAUGUUAGAUGUGGAUGUUGUAUGUUAUGAGAAGGACUUCGAUUCG”, the “apparent Kd” value under setting [1] came out at 20.6 nM and the “apparent Kd” value under setting [2] came to 76.4 nM.
With “GGAUGAGCAAUAGGAUAUGCUGGGAUUGAAUGGGUAGAAGGAUUUCUAGUGGGAAAGACAUGAGGAUCACCCAUGUCGCGGACC”, the “apparent Kd” value amounted to 25.2 nM under setting [3] and 26.6 nM under setting [4].
“UCUCUUCUGUAGAAGGCCCGACUUGUGAAGACAACAAUGCUAUAGAAGUAGGGAGGAUAUACAUGAGGAUCACCCAUGUAGGAA”: the “apparent Kd” value under setting [1] is 11.6 nM and the “apparent Kd” value under setting [2] is 29.3 nM.
Take “GUGUUACAUGAGGAUCACCCAUGUGAGGAUAUCAUGCUUCGUAGUAAACUACGAAGUGUGAGAAGGCACAUGAC”: the “apparent Kd” value by setting is: under setting [1], 265 nM; under setting [2], 806 nM.
On to “CGUAGUCCGUAGAAGGGUGACAUGAGGAUCACCCAUGUGCGAGCCGAGGGAGUCAGCGGCUCGCCACAGGAUAUACGGAGCACG”, for which the “apparent Kd” value was determined as 44.5 nM under setting [3] and 52.9 nM under setting [4].
Regarding “UGAUCGAGAGAUCUUAGAUUCUGCAAGGAUAUGCAAGAGUUGCGCUUUACAUGAGGAUCACCCAUGUAGAAGGUGUAGAGUCUA”, the “apparent Kd” value under setting [1] was 6.27 nM and the “apparent Kd” value under setting [2] was determined as 6.62 nM.
In the case of “GUGAAGAUAUCAGGAUAUCUAUUUCCUACAUGAGGAUCACCCAUGUAGGUGAUCAGCCGAGUAAAGGAGAAGGGAUAUCUUUAC”, the “apparent Kd” value by setting is: under setting [3], 23.6 nM; under setting [4], 10.1 nM.
“GCCAUGCUGGUGACGGAUAACACAUGAGGAUCACCCAUGUACAGAAGGCGGAAUUAGCGUAGGACCGAGGAUAUGUACGUGAGG”: the “apparent Kd” value under setting [1] is 89.5 nM and the “apparent Kd” value under setting [2] was 26.4 nM.
Regarding “GGAUAGGACACAGGAUAUACGUGCUAGAGAUACUAGCAAAAUUUCCUCACAUGAGGAUCACCCAUGUAGAAGGCUGUCCUAUCG”, the “apparent Kd” value came out at 6.15 nM under setting [1] and 5.95 nM under setting [2].
Consider “GCUGUCGCAUGAGGAUAUGGUCAGCUUUGCUGACCAGAAGGCAUGUCAAUAGACAUGAGGAUCACCCAUGUAGUUAAGACAGCA”, for which the “apparent Kd” value runs as follows: under setting [3], 717 nM; under setting [4], 49.2 nM.
Take “AAGUAGGUAGGAUAUACAUGGAUAUACAUUCAUGUGGAUUUACAUGAGGAUCACCCAUGUAGAAGGACCUAAUA”: the “apparent Kd” value runs as follows: under setting [1], 118 nM; under setting [2], 30.8 nM.
Regarding “AAAGCGGGAUAGAAGGUCUGCUUGGUGUAUUACAUGAGGAUCACCCAUGUAGAAGGAUAUAUCUCAUUCUUGGGCUCACCCAAA”, the “apparent Kd” value amounted to 208 nM under setting [1] and 367 nM under setting [2].
For “CUUAAGGCAGGAUAUGCUUUUUGUGACAUGAGGAUCACCCAUGUGAUGCAGUUUGGGUUUGCAGAAGGGCCUGAGU”, in that order: 111 nM and 61.1 nM.

The apparent Kd is the concentration giving half-maximal binding under the conditions of the assay.
